According to ChEMBL document CHEMBL4680065, “Pharmacophore-based screening of diamidine small molecule inhibitors for protein arginine methyltransferases” (RSC Med Chem, 2021):
Active and inactive are the calls of the source. The calls are words filed in the database; no cut-off is given here.

Experiments:
[1] = target: Protein arginine N-methyltransferase 3 (Homo sapiens, UniProt O60678); test: Inhibition of recombinant human His-tagged PRMT3 expressed in Escherichia coli BL21 (DE3) using biotin-labeled SMD1 as substrate incubated for 10 mins in presence of [3H]-SAM cofactor by scintillation proximity assay
Outline: (§1)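 The inhibitor was serially diluted and added to the enzyme, [3H]-SAM and substrate mixture, and methylated substrate was quantified by scintillation proximity assay. Reactions were held at initial rate, with yield under 10% and substrate near Km. PRMT3, PRMT8 and G9a were His-tagged human proteins, and PRMT7 was GST-tagged, all expressed in E. coli and affinity-purified.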

[2] = target: T1, Histone-arginine methyltransferase CARM1 (Homo sapiens) (UniProt Q86X55); test: Inhibition of recombinant GST-tagged CARM1 (unknown origin) expressed in Escherichia coli assessed as residual activity at 10 uM using histone H3.3 peptide as substrate incubated for 120 mins in presence of [3H]-SAM cofactor by radioactive filter plate assay relative to control
T1 sequence (whole entry): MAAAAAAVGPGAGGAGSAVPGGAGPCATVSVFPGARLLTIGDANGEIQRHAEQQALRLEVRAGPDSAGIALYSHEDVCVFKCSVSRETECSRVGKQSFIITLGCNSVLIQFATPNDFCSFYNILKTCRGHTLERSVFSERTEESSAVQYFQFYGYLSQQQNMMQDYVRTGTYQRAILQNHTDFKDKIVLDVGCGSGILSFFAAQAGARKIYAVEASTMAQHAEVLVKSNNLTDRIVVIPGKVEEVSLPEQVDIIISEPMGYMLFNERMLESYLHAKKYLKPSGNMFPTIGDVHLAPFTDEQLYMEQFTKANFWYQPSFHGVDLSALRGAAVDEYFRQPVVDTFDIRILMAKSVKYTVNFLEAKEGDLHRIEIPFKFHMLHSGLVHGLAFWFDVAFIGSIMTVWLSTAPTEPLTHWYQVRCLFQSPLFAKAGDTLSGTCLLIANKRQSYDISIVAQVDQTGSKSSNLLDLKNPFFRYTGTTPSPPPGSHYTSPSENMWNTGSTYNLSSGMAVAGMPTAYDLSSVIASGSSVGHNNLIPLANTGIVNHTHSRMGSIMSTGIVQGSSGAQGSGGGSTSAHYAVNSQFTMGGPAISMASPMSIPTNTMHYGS

[3] = target: T2, Protein arginine N-methyltransferase 6 (Homo sapiens, UniProt Q96LA8); test: Inhibition of PRMT6 (unknown origin) using biotin-labeled SMD1 as substrate incubated for 30 mins in presence of [3H]-SAM cofactor by scintillation proximity assay
Target sequence in this assay (Q96LA8 whole entry): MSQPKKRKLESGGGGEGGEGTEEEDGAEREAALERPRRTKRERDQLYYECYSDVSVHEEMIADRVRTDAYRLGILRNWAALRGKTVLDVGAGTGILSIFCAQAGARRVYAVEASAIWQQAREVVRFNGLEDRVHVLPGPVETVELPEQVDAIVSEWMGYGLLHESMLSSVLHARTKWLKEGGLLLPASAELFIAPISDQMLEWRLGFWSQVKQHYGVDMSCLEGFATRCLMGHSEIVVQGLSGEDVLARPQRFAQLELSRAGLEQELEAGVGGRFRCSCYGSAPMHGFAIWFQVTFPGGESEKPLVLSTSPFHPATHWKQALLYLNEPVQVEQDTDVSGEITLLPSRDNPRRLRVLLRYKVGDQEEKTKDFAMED

[4] = target: T2, Protein arginine N-methyltransferase 6; test: Inhibition of PRMT6 (unknown origin) assessed as residual activity at 10 uM using biotin-labeled SMD1 as substrate incubated for 30 mins in presence of [3H]-SAM cofactor by scintillation proximity assay relative to control
Outline: (§2)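 Single-point profiling used 10 μM inhibitor added to the enzyme, [3H]-SAM and substrate mixture. Methylated substrate was quantified by scintillation proximity assay. Reactions were held at initial rate, with yield under 10% and substrate near Km. Enzyme, [3H]-SAM and substrate final levels are given in the supplement.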
Target sequence in this assay (Q96LA8 whole entry, looked up): as the sequence (Q96LA8 whole entry) above

[5] = target: T3, Protein arginine N-methyltransferase 7 (Homo sapiens, UniProt Q9NVM4); test: Inhibition of recombinant GST-tagged PRMT7 (unknown origin) expressed in Escherichia coli using biotin-labeled SMD1 as substrate incubated for 120 mins in presence of [3H]-SAM cofactor by scintillation proximity assay; outline: as §1
T3 sequence (Q9NVM4 whole entry): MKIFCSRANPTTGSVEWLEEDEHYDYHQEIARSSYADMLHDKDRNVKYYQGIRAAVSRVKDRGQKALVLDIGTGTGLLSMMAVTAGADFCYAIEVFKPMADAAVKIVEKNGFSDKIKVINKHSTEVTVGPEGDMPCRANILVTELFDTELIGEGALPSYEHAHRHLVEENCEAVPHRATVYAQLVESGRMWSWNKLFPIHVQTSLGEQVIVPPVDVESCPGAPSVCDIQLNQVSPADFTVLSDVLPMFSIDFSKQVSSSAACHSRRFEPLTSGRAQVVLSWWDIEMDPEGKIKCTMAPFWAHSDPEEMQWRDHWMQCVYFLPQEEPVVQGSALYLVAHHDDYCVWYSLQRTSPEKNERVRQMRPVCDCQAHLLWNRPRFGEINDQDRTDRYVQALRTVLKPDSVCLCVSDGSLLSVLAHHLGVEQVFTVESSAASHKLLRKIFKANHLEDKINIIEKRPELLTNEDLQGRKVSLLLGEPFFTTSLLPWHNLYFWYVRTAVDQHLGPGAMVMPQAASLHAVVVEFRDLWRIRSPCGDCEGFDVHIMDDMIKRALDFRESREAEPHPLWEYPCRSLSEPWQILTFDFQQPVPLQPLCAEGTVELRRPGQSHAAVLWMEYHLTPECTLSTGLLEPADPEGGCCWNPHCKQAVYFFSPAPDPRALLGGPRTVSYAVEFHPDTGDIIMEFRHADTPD

[6] = target: T4, Protein arginine N-methyltransferase 7 (Homo sapiens) (UniProt Q9NVM4); test: Inhibition of recombinant GST-tagged PRMT7 (unknown origin) expressed in Escherichia coli assessed as residual activity at 10 uM using biotin-labeled SMD1 as substrate incubated for 120 mins in presence of [3H]-SAM cofactor by scintillation proximity assay relative to control; outline: as §2
T4 sequence (whole entry): T3 sequence (Q9NVM4 whole entry)

[7] = target: Protein arginine N-methyltransferase 8 (Homo sapiens, UniProt Q9NR22); test: Inhibition of recombinant His-tagged human PRMT8 expressed in Escherichia coli BL21 (DE3) using biotin-labeled histone H4-20 peptide as substrate incubated for 8 mins in presence of [3H]-SAM cofactor by scintillation proximity assay; outline: as §1
MEG-01 = test: Antiproliferative activity against human MEG-01 cells assessed as inhibition of cell growth measured after 72 hrs by CellTiter-Glo assay; assay type: functional, cell-based; details: MEG-01, 72 h
Outline: (§3)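 Cells were cultured with the test agent, serially diluted, for 72 h. The control received the same amount of DMSO. Cell viability was then measured, and IC50 values were taken from sensitivity curves.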

CMK = test: Antiproliferative activity against human CMK cells assessed as inhibition of cell growth measured after 72 hrs by CellTiter-Glo assay; assay type: functional, cell-based; outline: as §3
K562 = test: Antiproliferative activity against human K562 cells assessed as inhibition of cell growth measured after 72 hrs by CellTiter-Glo assay; assay type: functional, cell-based; details: K562, 72 h; outline: as §3
HEL = test: Antiproliferative activity against human HEL cells assessed as inhibition of cell growth measured after 72 hrs by CellTiter-Glo assay; assay type: functional, cell-based; outline: as §3
[8] = target: T5, Protein arginine N-methyltransferase 1 (Homo sapiens, UniProt Q99873); test: Inhibition of PRMT1 in human MEG-01 cells assessed as reduction in RBM15 methylation level measured after 24 hrs by immunoblotting analysis; assay type: cell-based
Outline: (§4)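 MEG01 cells were cultured for 24 h with the inhibitor (100 nM, 200 nM) or with DMSO control. Cell extracts were resolved by SDS-PAGE and immunoblotted with anti-methyl-RBM15 antibody and the pan-asymmetric methylation antibody α-Asym24. Equal loading was checked by Ponceau S staining.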

[9] = target: T5, Protein arginine N-methyltransferase 1; test: Inhibition of PRMT1 in human MEG-01 cells assessed as reduction in RBM15 total asymmetric arginine methylation level at 100 to 200 nM measured after 24 hrs by immunoblotting analysis; assay type: cell-based; details: dose 100-200 nM; outline: as §4

T5 sequence (Q99873 whole entry, looked up): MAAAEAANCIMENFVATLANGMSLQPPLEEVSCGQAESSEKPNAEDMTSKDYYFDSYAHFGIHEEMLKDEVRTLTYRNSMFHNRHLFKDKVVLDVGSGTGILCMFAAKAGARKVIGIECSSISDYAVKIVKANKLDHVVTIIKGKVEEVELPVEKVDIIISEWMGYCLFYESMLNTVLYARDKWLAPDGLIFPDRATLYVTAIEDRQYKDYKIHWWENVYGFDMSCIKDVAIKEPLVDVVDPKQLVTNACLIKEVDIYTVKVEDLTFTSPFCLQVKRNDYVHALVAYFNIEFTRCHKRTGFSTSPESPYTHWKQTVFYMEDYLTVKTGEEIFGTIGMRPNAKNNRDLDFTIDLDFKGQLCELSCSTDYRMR
Chain of Protein arginine N-methyltransferase 8 (Q9NR22 whole entry): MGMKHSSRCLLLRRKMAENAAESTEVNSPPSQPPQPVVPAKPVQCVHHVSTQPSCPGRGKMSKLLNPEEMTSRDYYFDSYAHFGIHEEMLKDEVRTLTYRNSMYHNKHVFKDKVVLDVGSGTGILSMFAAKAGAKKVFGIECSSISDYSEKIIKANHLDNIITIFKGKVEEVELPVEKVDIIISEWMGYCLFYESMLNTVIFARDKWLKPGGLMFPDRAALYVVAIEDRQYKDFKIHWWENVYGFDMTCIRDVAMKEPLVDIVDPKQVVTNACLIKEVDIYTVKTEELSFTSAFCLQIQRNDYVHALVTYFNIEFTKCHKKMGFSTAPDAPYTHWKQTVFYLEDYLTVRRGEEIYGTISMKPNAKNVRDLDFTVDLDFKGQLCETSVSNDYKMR
Chain of Protein arginine N-methyltransferase 3 (O60678 whole entry): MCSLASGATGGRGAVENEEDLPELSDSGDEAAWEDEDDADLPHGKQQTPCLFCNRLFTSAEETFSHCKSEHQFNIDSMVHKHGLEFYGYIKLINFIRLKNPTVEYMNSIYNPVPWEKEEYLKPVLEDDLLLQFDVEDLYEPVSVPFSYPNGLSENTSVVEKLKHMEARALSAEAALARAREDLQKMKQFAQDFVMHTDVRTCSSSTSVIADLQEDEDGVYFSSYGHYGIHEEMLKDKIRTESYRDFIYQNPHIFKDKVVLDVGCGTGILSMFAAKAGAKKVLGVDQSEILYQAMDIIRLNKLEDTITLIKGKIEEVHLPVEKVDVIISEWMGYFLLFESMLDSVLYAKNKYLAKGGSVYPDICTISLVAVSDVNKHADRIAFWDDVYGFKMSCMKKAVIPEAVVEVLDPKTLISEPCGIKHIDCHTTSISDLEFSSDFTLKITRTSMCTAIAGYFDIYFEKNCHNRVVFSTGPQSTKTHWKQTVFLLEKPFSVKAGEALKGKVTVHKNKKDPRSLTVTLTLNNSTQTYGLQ

Structure (SMILES): N=C(N)c1ccc(Nc2ccc(-c3cc4ccc(C(=N)N)cc4[nH]3)cc2)cc1
- IC50 [1]: 3.4 µM
- Activity [2]: 50.7%
- IC50 [3]: 2.8 µM
- Activity [4]: 22.9%
- IC50 [5]: 23.6 µM
- Activity [6]: 32.1%
- IC50 [7]: 8.2 µM
- IC50 (MEG-01): 1.03 µM
- IC50 (CMK): 1.31 µM
- IC50 (K562): 1.08 µM
- IC50 (HEL): 2.27 µM
- inhibition [8]: Dose-dependent effect
- inhibition [9]: Active
